High-throughput results as filed in PubChem BioAssay.
Casp6 inh = inhibitors of human caspase-6. 350,000 compounds, 0.53% hits. purified caspase-6, Z-VEID-R110 cleavage fluorescence. inhibition, % at 12.5 µM. P55212;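 active means mean inhibition across replicates at least about 35%, with every replicate also reaching that limit, limit read from the data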;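 further: 0% = median of neutral control wells and 100% = no fluorescence left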
Target sequence (P55212 24-179 limits assumed): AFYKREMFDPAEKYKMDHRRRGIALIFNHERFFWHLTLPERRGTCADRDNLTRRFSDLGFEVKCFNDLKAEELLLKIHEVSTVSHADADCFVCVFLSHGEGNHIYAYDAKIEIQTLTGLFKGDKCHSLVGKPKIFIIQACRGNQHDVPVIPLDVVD
Target sequence (P55212 194-293 limits assumed): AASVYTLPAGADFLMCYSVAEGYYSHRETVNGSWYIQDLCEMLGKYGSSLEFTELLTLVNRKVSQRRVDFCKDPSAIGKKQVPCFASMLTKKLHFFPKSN
Xi reactivation = activators of X-chromosome reactivation in mouse fibroblasts | XiGFP mouse fibroblasts, % GFP-positive cells imaging, 3 d; cells co-treated with 5-aza-dC sensitizer; scaled so ellipticine positive control = 100% | 360,000 compounds, 0.055% hits | activation, % at 7.58 µM | AID 743238;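 active means mean normalized replicate activation at least 10% and every replicate at or above 10%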;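 further: 0% = median of on-plate neutral control wells and 100% = ellipticine 6 µM median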
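System: 68-5-11 XiGFP fibroblast line | Buffer or medium: DMEM containing 5-aza-dC | Compound: Single point | Times: Compounds 3 days, fix/stain 15 min at room temperature | Benchmarks: Positive control ellipticine, 6 µM final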
esBAF inh = SWI/SNF esBAF complex inhibition | mouse ES cells, Bmi1-luciferase knock-in reporter, 24 h; 100% = twice the neutral-well signal | reporter increase, % at 12.5 µM | 350,000 compounds, 2% hits | AID 602393; in the data active means activation above about 40%;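 further: 0% = median of the plate's neutral control wells and 100% = double that signal; a rise in the Bmi1 reporter signal indicates esBAF inhibition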
NSD2 HMT inh = inhibitors of human histone methyltransferase NSD2 | inhibition, % at 12.5 µM | O96028 | AID 743445 | 310,000 compounds, 0.54% hits | NSD2 peptide methylation, AlphaScreen, 120 min; in the data active means inhibition above about 50%
Wnt bcat act = activates Wnt/beta-catenin signaling in a reporter cell assay | activator, plate reader | activation, % at 9.35 µM | 300,000 compounds, 1.2% hits; in the data active means activation above about 30%, passing the limit was not always enough;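 further: 0% = neutral control wells and 100% = positive control wells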
Active calls of the source: *. An excerpt weighted towards active compounds, which were near 3% of everything screened.

Screening C[C@H](CO)N1C[C@H](C)[C@@H](CN(C)C(=O)Nc2ccc(C(F)(F)F)cc2)Oc2ncc(/C=C/c3ccccc3)cc2C1=O returned Casp6 inh 47.7*, Xi reactivation -1.3 and esBAF inh 3.2.
For O=C(COC(=O)c1cc(Cl)nc(Cl)c1)NC1CCCCC1 the results were NSD2 HMT inh -1.0.
COc1ccc(-c2ccc3c(c2)[C@@H]2[C@@H](CCN2C(=O)Cc2ccccn2)[C@@H](CO)N3C)cc1 was read as Xi reactivation 0.0 and esBAF inh 13.0.
`C[C@@H]1CN([C@@H](C)CO)C(=O)c2cc(C#CC3(O)CCCC3)cnc2O[C@H]1CN(C)C(=O)Nc1ccc2c(c1)OCO2` gave Casp6 inh -0.2, Xi reactivation 0.3 and esBAF inh 21.1.
C[C@H](CO)N1C[C@H](C)[C@@H](CN(C)C(=O)Nc2ccc3c(c2)OCO3)Oc2ncc(C#CC3(O)CCCC3)cc2C1=O was read as Casp6 inh -0.6, Xi reactivation 0.0 and esBAF inh 59.5*.
C[C@@H]1CCCCO[C@H](CN(C)C(=O)Nc2cccc3ccccc23)[C@H](C)CN([C@@H](C)CO)C(=O)c2cc(NC(=O)CCC(F)(F)F)ccc2O1 was read as Xi reactivation 0.1 and esBAF inh 45.5*.
For Cc1noc(C)c1NC(=O)N(C)C[C@@H]1Oc2ncc(C#CC3CC3)cc2C(=O)N([C@@H](C)CO)C[C@@H]1C the results were Casp6 inh -2.4, Xi reactivation 0.0, esBAF inh -2.9 and Wnt bcat act -1.0.
`Cc1noc(C)c1NC(=O)N(C)C[C@@H]1Oc2ncc(C#CC3CC3)cc2C(=O)N([C@@H](C)CO)C[C@H]1C` gave Casp6 inh -0.2, Xi reactivation -1.1 and esBAF inh 51.6*.
For O=C(C[C@@H]1C[C@H]2c3cc(NC(=O)c4ccc5c(c4)OCO5)ccc3O[C@H]2[C@H](CO)O1)NC1CCCCC1 the results were Casp6 inh 0.3, Xi reactivation -0.1 and esBAF inh -10.0.
`CC(C)NC(=O)Nc1ccc2c(c1)C(=O)N(C)C[C@@H](C)[C@H](CN(C)S(C)(=O)=O)O2` gave Xi reactivation 0.2.
Screening C[C@@H]1CCCCO[C@H](CN(C)C(=O)Nc2cccc3ccccc23)[C@@H](C)CN([C@@H](C)CO)C(=O)c2cc(NC(=O)CCC(F)(F)F)ccc2O1 returned Xi reactivation 0.0 and esBAF inh 3.7.
Screening C[C@@H]1CCCCO[C@@H](CN(C)C(=O)Nc2ccc3c(c2)OCO3)[C@H](C)CN([C@H](C)CO)C(=O)c2cc(NC(=O)Nc3ccc4c(c3)OCO4)ccc2O1 returned Casp6 inh -1.9, Xi reactivation 1.0 and esBAF inh 80.5*.
For C[C@@H]1CCCCO[C@H](CN(C)C(=O)Nc2ccc3c(c2)OCO3)[C@H](C)CN([C@@H](C)CO)C(=O)c2cc(NC(=O)Nc3ccc4c(c3)OCO4)ccc2O1 the results were Casp6 inh 2.5, Xi reactivation 0.1 and esBAF inh 33.7.
Cc1cccc(CN(C)C[C@@H]2Oc3ncc(C#CCN(C)C)cc3C(=O)N([C@H](C)CO)C[C@@H]2C)c1 was read as Xi reactivation 0.0 and esBAF inh -2.9.
Screening Cc1ccc(-c2cnc3c(c2)C(=O)N([C@@H](C)CO)C[C@@H](C)[C@@H](CN(C)C(=O)c2cccnc2)O3)cc1 returned Casp6 inh 3.2, Xi reactivation -0.2 and esBAF inh -0.7.
For O=C(NC1CCCC1)N1CC(=O)N2[C@@H](CO)[C@H](c3ccc(-c4cccc(F)c4)cc3)[C@@H]2C1 the results were Casp6 inh 3.8 and Xi reactivation 0.1.
CC(C)NC(=O)N(C)C[C@@H]1OCCCC[C@H](C)Oc2ccc(NC(=O)Nc3ccc4c(c3)OCO4)cc2C(=O)N([C@H](C)CO)C[C@@H]1C was read as Casp6 inh -1.7, Xi reactivation 2.2 and esBAF inh 48.5*.
Screening C[C@H](CO)N1C[C@H](C)[C@@H](CN(C)C(=O)Nc2ccc3c(c2)OCO3)OCCCC[C@H](C)Oc2ccc(NC(=O)c3ccncc3)cc2C1=O returned Casp6 inh -1.1, Xi reactivation -0.1 and esBAF inh 54.0*.
`Cc1cccc(CN(C)C[C@@H]2Oc3ncc(C#Cc4ccccc4)cc3C(=O)N([C@H](C)CO)C[C@@H]2C)c1` gave Casp6 inh 0.9, Xi reactivation 14.5* and esBAF inh -7.5.
